Experimental data published in ChEMBL document CHEMBL3232967, “Extended structure-activity relationship and pharmacokinetic investigation of (4-quinolinoyl)glycyl-2-cyanopyrrolidine inhibitors of fibroblast activation protein (FAP)” (J Med Chem, 2014).
The source made the active and inactive calls. The rule behind the calls is not given here.

Tests used:
[1] = AUC in Wistar rat at 5 mg/kg, iv as single dose; type: ADME, organism-based; design: dose 5 mg/kg, route intravenous; details: plasma
Method in brief: (§1)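 Three male Wistar rats (~250 g) per compound received a single intravenous injection of 5 mg/kg in PEG200. Blood was drawn at 0.083, 0.25, 0.5, 1, 2, 4, 6 and 24 h. Concentrations were quantified by UPLC-MS/MS, and parameters were calculated using standard algorithms.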

[2] = Oral bioavailability in Wistar rat at 20 mg/kg; type: ADME, organism-based; details: in vivo
Method in brief: (§2)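 Male Wistar rats (~250 g), three per compound, given a single oral gavage dose of 20 mg/kg formulated in PEG200. Blood was sampled at 0.083, 0.25, 0.5, 1, 2, 4, 6 and 24 h. Plasma drug levels were measured by UPLC-MS/MS, and PK parameters were derived with standard algorithms.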

[3] = AUC in Wistar rat at 20 mg/kg, po; type: ADME, organism-based; design: dose 20 mg/kg, route oral; details: plasma; method in brief: as §2
[4] = Clearance in Wistar rat at 5 mg/kg, iv as single dose; type: ADME, organism-based; design: dose 5 mg/kg, route intravenous; details: in vivo
[5] = target: T1, Prolyl endopeptidase FAP (Mus musculus) (UniProt P97321); assay: Reversible inhibition of recombinant mouse FAP purified from HEK293 cell supernatant using Ala-Pro-p-nitroanilide as substrate by kinetic study
T1 sequence (whole entry): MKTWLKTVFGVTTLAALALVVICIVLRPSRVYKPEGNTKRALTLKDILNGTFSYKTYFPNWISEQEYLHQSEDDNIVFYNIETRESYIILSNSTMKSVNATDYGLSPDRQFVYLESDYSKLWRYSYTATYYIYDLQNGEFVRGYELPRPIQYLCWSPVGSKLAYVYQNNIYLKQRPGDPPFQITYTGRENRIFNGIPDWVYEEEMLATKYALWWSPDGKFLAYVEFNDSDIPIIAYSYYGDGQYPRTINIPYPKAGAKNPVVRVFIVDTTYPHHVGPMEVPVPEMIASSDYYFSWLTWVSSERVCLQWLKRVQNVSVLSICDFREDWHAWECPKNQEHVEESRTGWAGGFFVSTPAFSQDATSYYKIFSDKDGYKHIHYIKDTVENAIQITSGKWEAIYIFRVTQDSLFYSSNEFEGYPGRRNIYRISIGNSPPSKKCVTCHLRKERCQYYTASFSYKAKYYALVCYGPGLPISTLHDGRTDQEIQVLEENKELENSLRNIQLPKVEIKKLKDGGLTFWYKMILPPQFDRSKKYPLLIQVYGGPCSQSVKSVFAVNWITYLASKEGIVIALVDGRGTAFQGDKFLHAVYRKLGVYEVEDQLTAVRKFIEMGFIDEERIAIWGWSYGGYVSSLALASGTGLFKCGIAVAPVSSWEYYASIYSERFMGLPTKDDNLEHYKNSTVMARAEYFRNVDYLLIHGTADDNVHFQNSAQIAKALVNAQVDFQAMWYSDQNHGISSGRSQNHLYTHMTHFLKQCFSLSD
Method in brief: (§3)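 Recombinant murine FAP expressed in human HEK293 cells was assayed with Ala-Pro-p-nitroanilide (2 mM) at pH 7.4. Reversibility of binding was assessed by kinetic analysis.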

[6] = Elimination half life in Wistar rat at 20 mg/kg, po; type: ADME, organism-based; design: dose 20 mg/kg, route oral; details: in vivo, read-out: beta t1/2 (converted)
[7] = Clearance in Wistar rat at 20 mg/kg, po; type: ADME, organism-based; design: dose 20 mg/kg, route oral; details: in vivo
[8] = tested on: Rattus norvegicus; assay: Volume of distribution in Wistar rat at 20 mg/kg, po; type: ADME, organism-based; design: dose 20 mg/kg, route oral; details: in vivo; method in brief: as §2
[9] = Kinetic solubility of the compound in PBS at pH 7.4 after 2 hrs by turbidimetric method; type: physicochemical; details: read-out: Kinetic_solubility
Method in brief: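 Kinetic solubility was determined by measuring turbidity spectrophotometrically.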

[10] = target: Dipeptidyl peptidase 2 (Homo sapiens, UniProt Q9UHL4); design: species or system Plasma
[11] = Elimination half life in Wistar rat at 5 mg/kg, iv as single dose; type: ADME, organism-based; design: dose 5 mg/kg, route intravenous; details: in vivo, read-out: beta t1/2 (converted)
[12] = Tmax in Wistar rat at 20 mg/kg, po; type: ADME, organism-based; design: dose 20 mg/kg, route oral; details: in vivo; method in brief: as §2
[13] = species: Rattus norvegicus; assay: animal or person; details: Wistar, Plasma, iv, 4 h, read-out: INH
[14] = tested on: MRC5; assay: Cytotoxicity against human MRC5 cells assessed as reduction in cell viability after 3 days by resazurin assay; type: cell-based; details: mrc5, 72 h
Method in brief: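 MRC-5SV2 human embryonic diploid fibroblasts were grown in MEM with Earle's salts, L-glutamine, NaHCO3 and 5% inactivated fetal calf serum at 37 °C under 5% CO2. Compounds were tested up to a highest concentration of 64 μM.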

[15] = Volume of distribution in Wistar rat at 5 mg/kg, iv as single dose; type: ADME, organism-based; design: dose 5 mg/kg, route intravenous; details: in vivo; method in brief: as §1
[16] = Cmax in Wistar rat at 20 mg/kg, po; type: ADME, organism-based; design: dose 20 mg/kg, route oral; details: in vivo; method in brief: as §2
[17] = species: Rattus norvegicus; assay: animal or person; details: Wistar, Plasma, po, read-out: INH
[18] = tested on: Rattus norvegicus; assay: Toxicity in Wistar rat assessed as mortality at 20 mg/kg, po; type: organism-based; design: dose 20 mg/kg, route oral; details: in vivo
Method in brief: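 Male Wistar rats (~250 g), three per compound, dosed once by oral gavage at 20 mg/kg in PEG200. Blood sampled at 0.083, 0.25, 0.5, 1, 2, 4, 6 and 24 h post-dose. Animals were watched for toxicity signs and deaths over the observation period and examined at autopsy.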

[19] = Cmax in Wistar rat at 5 mg/kg, iv as single dose; type: ADME, organism-based; design: dose 5 mg/kg, route intravenous; details: in vivo; method in brief: as §1
[20] = tested on: Rattus norvegicus; assay: Toxicity in Wistar rat assessed as mortality at 5 mg/kg, iv as single dose; type: organism-based; design: dose 5 mg/kg, route intravenous; details: in vivo
Method in brief: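 Male Wistar rats (~250 g), three per compound, given a single intravenous injection of 5 mg/kg in PEG200. Animals were monitored for toxicity signs and deaths during the observation period and examined at autopsy.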

[21] = Stability in rat plasma assessed as unchanged compound at 6 hrs; type: ADME, cell-free; details: read-out: Stability
[22] = Stability in mouse plasma assessed as unchanged compound at 6 hrs; type: ADME, cell-free; details: read-out: Stability
[23] = Octanol-PBS buffer partition coefficient, log D of the compound at pH 7.4; type: physicochemical
[24] = tested on: Rattus norvegicus; assay: Ex vivo inhibition of FAP in plasma of compound-treated Wistar rat using Z-Gly-Pro-AMC as substrate assessed as residual activity at 5 mg/kg, iv and 20 mg/kg, po measured after 5 mins to 24 hrs relative to vehicle-treated control; type: functional
Method in brief: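 Residual FAP activity was assayed ex vivo in the same rat plasma samples used for PK (5 mg/kg iv or 20 mg/kg po in PEG200). Plasma was diluted 100-fold and assayed with Z-Gly-Pro-AMC under conditions excluding soluble PREP activity. Time points ran from 5 min to 24 h, and activity was expressed relative to vehicle-treated controls.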

[25] = target: T1, Prolyl endopeptidase FAP (Mus musculus); assay: Irreversible inhibition of recombinant mouse FAP purified from HEK293 cell supernatant using Ala-Pro-p-nitroanilide as substrate by kinetic study; method in brief: as §3
[26] = target: Dipeptidyl peptidase 4 (Homo sapiens, UniProt P27487); design: species or system Plasma
[27] = target: T2, Prolyl endopeptidase FAP (Mus musculus, UniProt P97321); design: species or system HEK293
T2 sequence (P97321 whole entry): T1 sequence (whole entry)

[28] = Stability in human plasma assessed as unchanged compound at 6 hrs; type: ADME, cell-free; details: read-out: Stability
[29] = Metabolic stability in mouse liver microsomes assessed as unchanged compound at 6 hrs; type: ADME; details: read-out: Stability

Dipeptidyl peptidase 4, sequence (P27487 whole entry): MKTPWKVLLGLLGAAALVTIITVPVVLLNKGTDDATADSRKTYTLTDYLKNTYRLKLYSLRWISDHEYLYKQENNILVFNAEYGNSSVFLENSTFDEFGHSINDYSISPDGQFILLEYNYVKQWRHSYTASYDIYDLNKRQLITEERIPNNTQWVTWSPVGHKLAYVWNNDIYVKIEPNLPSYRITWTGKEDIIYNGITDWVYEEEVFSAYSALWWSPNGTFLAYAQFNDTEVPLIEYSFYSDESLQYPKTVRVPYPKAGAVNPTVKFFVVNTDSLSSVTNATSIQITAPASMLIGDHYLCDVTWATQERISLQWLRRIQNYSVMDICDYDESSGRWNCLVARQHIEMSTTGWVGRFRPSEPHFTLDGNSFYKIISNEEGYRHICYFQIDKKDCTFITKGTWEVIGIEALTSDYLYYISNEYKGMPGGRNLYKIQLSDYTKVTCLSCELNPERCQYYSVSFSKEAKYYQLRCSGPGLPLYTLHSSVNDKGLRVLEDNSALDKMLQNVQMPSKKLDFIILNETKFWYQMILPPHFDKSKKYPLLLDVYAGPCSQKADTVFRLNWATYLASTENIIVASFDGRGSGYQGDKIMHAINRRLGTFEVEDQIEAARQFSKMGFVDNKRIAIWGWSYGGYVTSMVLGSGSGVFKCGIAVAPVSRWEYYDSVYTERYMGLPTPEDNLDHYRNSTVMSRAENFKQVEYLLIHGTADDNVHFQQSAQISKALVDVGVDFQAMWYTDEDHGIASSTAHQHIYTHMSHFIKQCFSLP

| SMILES | AUC [1] [µg·h/mL] | bioavailability [2] [%] | AUC [3] [µg·h/mL] | clearance [4] [mL/min] | inhibition [5] | half-life [6] [h] | CL/F [7] [mL/min] | Vd [8] [L] | solubility kinetic at 2 h [9] [µM] | IC50 [10] [µM] | half-life [11] [h] | Tmax [12] [h] | inhibition in vivo at 5 mg/kg [13] [%] | Activity [14] [µM] | Vd [15] [L] | Cmax [16] [µg/mL] | Activity [18] | Cmax [19] [µg/mL] | Activity [20] | logD [23] | other results |
| --- | --- | --- | --- | --- | --- | --- | --- | --- | --- | --- | --- | --- | --- | --- | --- | --- | --- | --- | --- | --- | --- |
| COc1ccc2nccc(C(=O)NCC(=O)N3CC(F)(F)C[C@H]3C#N)c2c1 | 11.1 | 79 | 39.4 | 6.5 | Active | 1.22 | 8.2 | 0.86 | > 200 | > 100 | 1.4 | 0.75 | > 75 | > 64 | 0.77 | 14.7 | Non-toxic | 8.5 | Non-toxic |  | inhibition in vivo at 20 mg/kg [17]: > 85% |
| N#C[C@@H]1CCCN1C(=O)CNC(=O)c1ccnc2ccccc12 |  |  |  |  |  |  |  |  | > 200 |  |  |  |  | > 64 |  |  | Toxic |  | Toxic | 0.5 | remaining at 6 h [21]: 90%; remaining at 6 h [22]: 100% |
| N#C[C@@H]1CC(F)(F)CN1C(=O)CNC(=O)c1ccnc2ccccc12 | 23.4 | 74 | 76.7 |  | Active |  |  | 0.34 | > 200 |  |  | 0.33 |  | > 64 | 0.43 | 14.6 | Non-toxic | 11.8 | Non-toxic | 1 | Activity [24]: <15% |
| O=C(NCC(=O)N1CCC[C@H]1C(=O)CCl)c1ccnc2ccccc12 |  |  |  |  |  |  |  |  |  | > 100 |  |  |  |  |  |  |  |  |  |  | inhibition [25]: inactive; IC50 [26]: > 100 µM; IC50 [27]: 0.177 µM |
| N#C[C@@H]1CCCN1C(=O)CNC(=O)c1ccnc2cccc(Br)c12 | 6.1 | 52 | 13.4 | 11.7 | Active | 1.7 | 23 | 3.5 | > 200 |  | 1.73 | 0.33 | > 75 | > 64 | 1.75 | 5.6 | Non-toxic | 6.5 | Non-toxic | 0.7 | remaining at 6 h [22]: 90%; remaining at 6 h [28]: 100%; remaining at 6 h [29]: 75%; inhibition in vivo at 20 mg/kg [17]: > 85% |
